Measured values published in ChEMBL document CHEMBL3102721, “Napyradiomycin derivatives, produced by a marine-derived actinomycete, illustrate cytotoxicity by induction of apoptosis” (J Nat Prod, 2014).
Activity calls are given as the source filed them. The calls are words filed in the database; no cut-off is given here.

Assays:
HCT-116 [1] = test: Antiproliferative activity against human HCT116 cells assessed as cell viability after 72 hrs by MTS assay; type: functional, cell-based; settings: HCT-116, 72 h
In short: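 HCT-116 cells plated, left overnight at 37 °C in 5% CO2/air, then given compound from 10 mg/mL DMSO stock at 100 μM top concentration with serial dilution. After 72 h, MTS/PMS added for 3 h and formazan read at 490 nm. IC50 with 95% CI calculated from viability. Etoposide positive control, DMSO negative control.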

HCT-116 [2] = test: Induction of apoptosis in human HCT116 cells after 24 hrs by Yo-Pro-1/PI staining-based FACS flow cytometric analysis; type: functional, cell-based
In short: (§1)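 HCT116 cells were grown in McCoy's medium with 10% FBS at 37 °C, 5% CO2, to 50% confluence, then treated for 24 h. They were trypsinized, washed in cold PBS and brought to ~1×10^6 cells/mL. Staining was 30 min on ice with 0.1 μM Yo-Pro-1 (apoptotic) and 3 μg/mL PI (necrotic), final concentrations. Flow cytometry used 488 nm excitation. Gates were set with DMSO and 10 μM camptothecin (24 h) controls, excluding debris.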

HCT-116 [3] = test: Induction of apoptosis in human HCT116 cells at 1 to 16 uM after 24 hrs by Yo-Pro-1/PI staining-based FACS flow cytometric analysis; type: functional, cell-based; in short: as §1
HCT-116 [4] = test: Induction of cell death in human HCT116 cells at 1 to 16 uM after 24 hrs by Yo-Pro-1/PI staining-based FACS flow cytometric analysis; type: functional; in short: as §1
HCT-116 [5] = test: Induction of apoptosis in human HCT116 cells at 4 uM after 24 hrs by Yo-Pro-1/PI staining-based FACS flow cytometric analysis; type: functional, cell-based; in short: as §1
HCT-116 [6] = test: Induction of cell death in human HCT116 cells at 32 uM after 24 hrs by Yo-Pro-1/PI staining-based FACS flow cytometric analysis; type: functional; in short: as §1

IC50 (HCT-116 [1]) [µM]	SMILES	other results
1	COc1cc([C@@H]2c3cc4c(cc3[C@@H](O[C@@H]3O[C@@H]5CO[C@@H](C)O[C@H]5[C@H](O)[C@H]3O)[C@H]3COC(=O)[C@H]23)OCO4)cc(OC)c1O [ETOPOSIDE]	
2	C=C1CC[C@H](Cl)C(C)(C)[C@@H]1C[C@@]12OC(C)(C)[C@H](Cl)C[C@]1(Cl)C(=O)c1c(O)cc(O)cc1C2=O	
49	Cc1c(O)cc2c(c1O)C(=O)[C@H]1C[C@@H](Br)C(C)(C)O[C@@]1(C[C@H]1C(C)(C)[C@@H](Br)CC[C@]1(C)O)C2=O	
> 100	Cc1c(O)cc2c(c1O)C(=O)C1C[C@@H](Cl)C(C)(C)O[C@@]1(C[C@H]1C(C)(C)[C@@H](Cl)CC[C@]1(C)O)C2=O (stereo partly drawn)	
15	Cc1c(O)cc2c(c1O)C(=O)[C@@]1(Cl)C[C@@H](Cl)C(C)(C)O[C@@]1(C[C@H]1C(C)(C)[C@@H](Cl)CC[C@]1(C)O)C2=O	Activity (HCT-116 [2]): Dose-dependent effect; Activity (HCT-116 [3]): Active; Activity (HCT-116 [4]): Active
6	CC(C)=CCC/C(C)=C/C[C@@]12OC(C)(C)[C@H](Br)C[C@]1(Cl)C(=O)c1c(cc(O)c(C)c1O)C2=O	
17	Cc1c(O)cc2c(c1O)C(=O)[C@@]1(Cl)C[C@@H](Cl)C(C)(C)O[C@@]1(C[C@H]1C(C)(C)[C@H]3CC[C@]1(C)O3)C2=O	Activity (HCT-116 [5]): Active; Activity (HCT-116 [2]): Dose-dependent effect
> 100	Cc1c(O)cc2c(c1O)C(=O)[C@@]1(Cl)C[C@@H](Br)C(C)(C)O[C@@]1(C[C@H]1C(C)(C)[C@H]3CC[C@]1(C)O3)C2=O	
< 1	CC1=C(O)C2=C(C(=O)[C@]3(C[C@H]4C(C)(C)[C@@H](Cl)CC[C@]4(C)O)OC(C)(C)[C@H](Cl)C[C@]3(Cl)C2=O)C(=[N+]=[N-])C1=O	
3	C=C1CC[C@H](Cl)C(C)(C)[C@@H]1C[C@@]12OC(C)(C)[C@H](Cl)C[C@]1(Cl)C(=O)c1c(cc(O)c(C)c1O)C2=O	Activity (HCT-116 [5]): Active; Activity (HCT-116 [2]): Dose-dependent effect
10	CC1(C)O[C@@]2(C[C@H]3C(C)(C)[C@@H](Cl)CC[C@]3(C)O)C(=O)c3cc(O)cc(O)c3C(=O)[C@@]2(Cl)C[C@H]1Cl	
> 100	Cc1c(O)cc2c(c1O)C(=O)C1=C[C@@H](Cl)C(C)(C)O[C@@]1(C[C@H]1C(C)(C)[C@@H](Cl)CC[C@]1(C)O)C2=O	
3	C=C1CC[C@H](Br)C(C)(C)[C@@H]1C[C@@]12OC(C)(C)[C@H](Cl)C[C@]1(Cl)C(=O)c1c(O)cc(O)cc1C2=O	
< 1	C=C1CC[C@H](Cl)C(C)(C)[C@@H]1C[C@@]12OC(C)(C)[C@H](Cl)C[C@]1(Cl)C(=O)C1=C(C2=O)C(=[N+]=[N-])C(=O)C(C)=C1O	Activity (HCT-116 [2]): Dose-dependent effect; Activity (HCT-116 [6]): Active
